# According to PubChem BioAssay:
# The source made the active and inactive calls.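 Rule for the calls, unless noted: active = duplicate-averaged activation above buffer control mean plus 5 SD of those controls; inactive = the rest.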
# Legend:
# [1] = thallium flux activation in parental CHO cells, counter-screen for KCNQ1 potentiator project (AID 493006); details: parental CHO-K1 cells, FluxOR thallium flux, at 10 µM; hits give high values
# Procedure, shortened: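 Assay system: Untransfected host CHO-K1 cells with FluxOR thallium dye | Probe or stimulus: Potassium/thallium depolarization pulse | Schedule: Overnight 37 °C plating, 90 min RT dye, 20 min compound | Detection: Kinetic thallium-flux fluorescence | Read-out: Max-minus-min fluorescence over baseline, percent of buffer-to-R-L3 span | Benchmarks: Low control buffer, high control R-L3 activator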
# [2] = molecular target: Potassium voltage-gated channel subfamily KQT member 1 (Homo sapiens) (UniProt P51787); assay: KCNQ1 potassium channel potentiators, confirmation, FluxOR thallium flux, CHO cells, duplicates (AID 493007;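 active = potentiation averaged over duplicate wells exceeding buffer-only control mean by more than 3 SD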;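 for outcome: cells depolarized by a potassium plus thallium sulfate stimulus after compound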); details: KCNQ1 cell line, FluxOR thallium flux fluorescence, at 10 µM; hits give high values, % of reference activator effect, buffer zero
# Procedure, shortened: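 Material: KCNQ1-expressing CHO cell line; Incubation: FluxOR dye loading 90 min, compound exposure 20 min, room temperature; Detection: FluxOR Tl+ flux fluorescence, 10 s baseline plus 110 s recording; Read-out: percent activation between buffer and R-L3 responses; Control set: buffer-only wells as 0% and R-L3 activator as 100%; Replication: duplicate wells per compound.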
# [3] = molecular target: Potassium voltage-gated channel subfamily KQT member 2 (Rattus norvegicus) (UniProt O88943); assay: rat KCNQ2 channel potentiation, selectivity assay for KCNQ1 potentiator project, KCNQ2-CHO-K1 cells (AID 493009;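 active = mean duplicate potentiation above the buffer control mean plus 5 SD of buffer wells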;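 note: assay conditions were tuned for KCNQ1 rather than KCNQ2 modulators; signal is max minus min fluorescence divided by baseline after thallium stimulus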); details: FluxOR thallium flux fluorescence, at 10 µM; hits give high values, scaled: buffer 0, activator control 100
# [4] = molecular target: Potassium voltage-gated channel subfamily KQT member 1 (Homo sapiens) (UniProt P51787); assay: KCNQ1 channel current potentiators, confirmation, orthogonal assay for KCNQ1 potentiator project, IonWorks patch clamp, KCNQ1-CHO cells (AID 493184;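 active = current rise at least 3 SD above the untreated control mean in each of two repeat wells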); details: automated patch clamp current, at 10 µM; hits give high values
# Procedure, shortened: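 assay system = KCNQ1-expressing CHO cells | medium = external bath solution at pH 7.4 | probe or stimulus = 2,000 ms depolarization, -90 to +40 mV | compound dosing = 10 µM final, single point | measured by = automated voltage clamp, amphotericin B perforated patch | measure = percent current increase versus pre-compound level | replication = duplicates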
# Potassium voltage-gated channel subfamily KQT member 1 (Homo sapiens), sequence (P51787 whole entry, looked up): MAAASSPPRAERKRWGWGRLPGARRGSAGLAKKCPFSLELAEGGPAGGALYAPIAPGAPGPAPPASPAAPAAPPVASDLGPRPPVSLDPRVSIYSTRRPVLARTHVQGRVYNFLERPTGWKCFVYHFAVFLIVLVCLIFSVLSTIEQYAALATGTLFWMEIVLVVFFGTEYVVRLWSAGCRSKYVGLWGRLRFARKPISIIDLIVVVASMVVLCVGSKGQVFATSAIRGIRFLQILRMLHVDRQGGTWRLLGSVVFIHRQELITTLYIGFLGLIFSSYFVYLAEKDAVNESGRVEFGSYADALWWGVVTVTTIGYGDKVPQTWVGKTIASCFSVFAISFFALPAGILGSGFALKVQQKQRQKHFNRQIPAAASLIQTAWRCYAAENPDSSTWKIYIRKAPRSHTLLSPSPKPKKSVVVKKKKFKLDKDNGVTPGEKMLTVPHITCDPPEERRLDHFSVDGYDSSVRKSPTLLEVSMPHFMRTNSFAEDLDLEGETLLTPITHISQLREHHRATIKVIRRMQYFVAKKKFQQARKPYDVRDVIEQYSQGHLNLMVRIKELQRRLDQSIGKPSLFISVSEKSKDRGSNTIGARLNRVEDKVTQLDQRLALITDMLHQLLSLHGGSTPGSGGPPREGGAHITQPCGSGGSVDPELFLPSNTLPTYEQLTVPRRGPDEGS
# Potassium voltage-gated channel subfamily KQT member 2 (Rattus norvegicus), sequence (O88943 whole entry, looked up): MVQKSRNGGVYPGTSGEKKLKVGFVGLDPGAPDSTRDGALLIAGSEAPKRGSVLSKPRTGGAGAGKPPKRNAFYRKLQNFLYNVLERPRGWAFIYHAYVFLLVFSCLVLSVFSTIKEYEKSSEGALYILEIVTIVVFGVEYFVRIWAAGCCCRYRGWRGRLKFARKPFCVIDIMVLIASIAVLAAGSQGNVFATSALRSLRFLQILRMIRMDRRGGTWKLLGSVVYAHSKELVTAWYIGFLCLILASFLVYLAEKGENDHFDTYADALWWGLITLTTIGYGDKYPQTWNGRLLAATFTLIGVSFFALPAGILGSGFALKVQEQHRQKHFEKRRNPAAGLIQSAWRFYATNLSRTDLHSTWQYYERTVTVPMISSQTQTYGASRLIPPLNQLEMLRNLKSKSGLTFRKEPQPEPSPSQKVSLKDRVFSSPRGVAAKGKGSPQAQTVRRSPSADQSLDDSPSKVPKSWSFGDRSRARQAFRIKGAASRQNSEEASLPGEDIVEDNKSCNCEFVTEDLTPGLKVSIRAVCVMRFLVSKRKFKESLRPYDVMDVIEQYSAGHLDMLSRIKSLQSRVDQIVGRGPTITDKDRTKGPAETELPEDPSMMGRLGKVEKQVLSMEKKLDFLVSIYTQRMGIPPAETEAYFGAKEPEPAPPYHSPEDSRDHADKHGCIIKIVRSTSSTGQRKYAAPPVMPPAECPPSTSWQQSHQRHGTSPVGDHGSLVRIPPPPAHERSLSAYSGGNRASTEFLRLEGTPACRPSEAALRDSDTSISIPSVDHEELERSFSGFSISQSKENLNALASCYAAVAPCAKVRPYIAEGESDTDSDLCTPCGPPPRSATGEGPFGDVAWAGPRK
SMILES,outcome [1],outcome [2],outcome [3],outcome [4],activation [1],potentiation [2],potentiation [3]
Cc1nc2c(c3c1[nH]c1ccccc13)C(=O)CC(C)(C)C2,inactive,inactive,inactive,inactive,–,–,–
O=C1CCC(C(=O)N2CCSCC2)CN1Cc1cccc(C(F)(F)F)c1 (stereo not given),inactive,inactive,inactive,inactive,–,–,–
CCOC(=O)c1cnc2c(C(=O)OC)cccc2c1NCCN1CCOCC1,inactive,inactive,inactive,inactive,–,–,–
Cc1cccc(/C=C/C(=O)c2cc(Br)ccc(=O)c2O)c1,–,–,–,inactive,170% (active),90% (active),254% (active)
CCCCOc1ccc(C(=O)Oc2ccc(C)nc2)cc1,inactive,inactive,inactive,inactive,–,–,–
O=C(CCc1ccccc1)Nc1nccs1,inactive,inactive,inactive,inactive,–,–,–
O=C(NC(=S)N1CCCc2ccccc21)c1ccc(Br)cc1,–,–,–,inactive,222% (active),112% (active),300% (active)
COc1ccc(-n2nc(C(=O)NCC(=O)N3CCC(C(N)=O)CC3)c3ccccc3c2=O)cc1,inactive,inactive,inactive,inactive,–,–,–
COc1ccc(C)cc1NC(=O)C(=O)NNC(=O)COc1ccc(Cl)cc1,–,–,–,inactive,166% (active),195% (active),258% (active)
Fc1ccccc1/C=N/NC(=S)Nc1ccc(Cl)cc1Cl,inactive,–,inactive,inactive,–,66.5% (active),–
O=S1(=O)Nc2c(ccc3cccnc23)-c2ccccc21,inactive,–,–,inactive,–,21% (active),154% (active)
CCSc1nc(=S)cc(C)[nH]1,–,–,–,inactive,340% (active),172% (active),388% (active)
CCCn1c(=S)[nH]c2sc3c(c2c1=O)CCCC3,–,–,–,inactive,418% (active),158% (active),434% (active)
Cc1cc(O)ccc1N=Cc1c(C(F)(F)F)[nH][nH]c1=O,inactive,inactive,inactive,inactive,–,–,–
CS(=O)(=O)NN1C(=O)c2ccccc2NC1c1ccccc1F (stereo not given),–,–,inactive,inactive,143% (active),32.5% (active),–
COCCNC(=O)C1CCN(S(=O)(=O)N2CCC3(CC2)OCCO3)CC1,inactive,inactive,inactive,inactive,–,–,–
O=C(NNc1nc2c(F)cccc2s1)c1cc(=O)c2ccccc2o1,inactive,inactive,inactive,inactive,–,–,–
COC(=O)C1CCCN1C(=O)COc1ccc(Br)cc1Cl (stereo not given),–,–,–,inactive,206% (active),48.5% (active),198% (active)
CC1CCCN(c2ccc(C(=O)NCc3ccccc3)cn2)C1 (stereo not given),–,–,–,inactive,155% (active),26% (active),152% (active)
C=CCOc1c(Br)cc(/C=N/Nc2ccc(C(=O)O)cc2)cc1OCC,inactive,inactive,inactive,inactive,–,–,–
OCCCCNCc1ccc(OCc2ccc(Cl)cc2Cl)cc1,inactive,–,inactive,inactive,–,23.5% (active),–
Cc1cccc(CNC(=O)C2CCCN(c3nn4c(=O)cc(C)nc4s3)C2)c1 (stereo not given),inactive,inactive,inactive,inactive,–,–,–
CCC(=O)Nc1cc(-c2nn3c(C)nnc3s2)ccc1C,inactive,inactive,inactive,inactive,–,–,–
COc1ccc(N=Nc2ccc(O)c3ncccc23)cc1,–,–,–,inactive,176% (active),90% (active),249% (active)
Cn1c(=S)[nH]c2scc(-c3cccs3)c2c1=O,–,–,–,inactive,524% (active),218% (active),500% (active)
O=C(c1ccccc1)N1CCCC(c2ccc(Cl)cc2)=N1,inactive,inactive,inactive,inactive,–,–,–
O=C(CNC(=O)C(c1ccccc1)c1ccccc1)N/N=C/c1ccc(O)cc1O,inactive,inactive,inactive,inactive,–,–,–
COc1ccc(/C=C2\SC(=O)NC2=S)cc1OC,–,–,–,inactive,154% (active),34% (active),191% (active)

SMILES,outcome [1],outcome [2],outcome [3],outcome [4],activation [1],potentiation [2],potentiation [3]
CCN(CC)C(=S)NC(=O)c1ccc(Cl)cc1Cl,–,–,–,inactive,226% (active),50% (active),196% (active)
O=c1cc(-c2c(F)c(F)c(F)c(F)c2F)oc2ccccc12,inactive,inactive,inactive,inactive,–,–,–
O=C(c1cccnc1)N1N=C2CCCCCC2C1(O)C(F)(F)F (stereo not given),inactive,inactive,inactive,inactive,–,–,–
Cc1ccc(-c2c(C)n([O-])c3c([n+]2=O)CCCC3)o1,inactive,inactive,inactive,inactive,–,–,–
O=C(Cn1ncc2c(=O)oc3ccccc3c21)N1CCN(C(=O)c2ccco2)CC1,inactive,inactive,inactive,inactive,–,–,–
O=C(NC(=S)NCCC1=CCCCC1)c1ccc(Br)o1,–,–,–,inactive,212% (active),304% (active),371% (active)
CCCCn1c(N)c(N(CC)C(=O)CSCc2c(C)noc2C)c(=O)[nH]c1=O,inactive,inactive,inactive,inactive,–,–,–
S=c1[nH]nc(-c2ccco2)n1/N=C/c1ccc(Cl)cc1Cl,–,–,–,inactive,174% (active),48% (active),173% (active)
CCOC(=O)CC1=NS(=O)(=O)c2ccccc2N1,inactive,inactive,inactive,inactive,–,–,–
CCNC(=S)Nc1scc(-c2ccccc2)c1C(=O)OCC,–,–,–,inactive,254% (active),44% (active),214% (active)
O=C(CSc1nc2cc(Cl)ccc2s1)c1ccco1,inactive,–,inactive,inactive,–,24% (active),–
CN(C)S(=O)(=O)c1ccc(Cl)c(NC(=O)CN2CCCCCC2)c1,inactive,inactive,inactive,inactive,–,–,–
Cc1ccccc1C([O-])=Nc1ccc[n+](-c2nc3ccccc3nc2NS(=O)(=O)c2ccccc2)c1,inactive,inactive,inactive,inactive,–,–,–
O=C(COc1ncnc2ccc(Br)cc12)Nc1ccc(N2CCOCC2)cc1,inactive,inactive,inactive,inactive,–,–,–
O=c1c2ccc(Cl)cc2nc(-c2ccc([N+](=O)[O-])cc2)n1O,–,–,–,inactive,345% (active),90.5% (active),428% (active)
C/C(=N/NC(=O)c1cc(C2CC2)[nH]n1)c1cccs1,–,–,inactive,inactive,150% (active),31.5% (active),–
CC(C)(C)NC(=O)C(=O)NNC(=O)C12CC3CC(CC(C3)C1)C2,–,–,–,inactive,178% (active),40% (active),192% (active)
COC(=O)c1c(NS(=O)(=O)Cc2ccccc2)sc2c1CCCC2,–,–,–,inactive,196% (active),136% (active),186% (active)
COc1ccc(C(=O)Nc2ccnn2C2CCN(Cc3ccncc3)CC2)cc1,inactive,inactive,inactive,inactive,–,–,–
CCOC(=O)c1sc2nc(C)[nH]c(=S)c2c1C,–,–,–,inactive,198% (active),52% (active),214% (active)
COc1ccc(C(=O)CC(=O)C(=O)Nc2ccccc2C(F)(F)F)cc1,inactive,–,–,inactive,–,38.5% (active),147% (active)
Cc1[nH]c(-c2ccccn2)nc(=S)c1Cl,–,–,–,inactive,244% (active),106% (active),262% (active)
Cc1ccccc1-c1nc(-c2ccccn2)no1,inactive,inactive,inactive,inactive,–,–,–
Cn1c(SCc2ccc(C#N)cc2Cl)nc2ccccc21,inactive,inactive,inactive,inactive,–,–,–
O=C(CSc1cccc[n+]1[O-])c1cc(Cl)ccc1Cl,inactive,inactive,inactive,inactive,–,–,–
COc1ccc(C(=O)O/N=C(\N)Cc2ccc(Cl)cc2)cc1OC,inactive,inactive,inactive,inactive,–,–,–
FC(F)Sc1nc2ccccc2[nH]1,–,inactive,inactive,inactive,154% (active),–,–
